Measured values taken from ChEMBL document CHEMBL1135484, “Structural features of azidopyridinyl neonicotinoid probes conferring high affinity and selectivity for mammalian alpha4beta2 and Drosophila nicotinic receptors” (J Med Chem, 2002).
pKi: −log10 of the molar value.

Tests used:
Drosophila melanogaster = test: Selectivity ratio of Ki of Nicotinic acetylcholine receptor of Drosophila to Nicotinic acetylcholine receptor alpha4-beta2
[1] = Potency to displace [3H]IMI binding to Nicotinic acetylcholine receptor from Drosophila head membranes; set-up: species or system Drosophila melanogaster
How it was run: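 Drosophila head membranes as receptor source, competition against [3H]IMI binding; IC50 (concentration giving 50% inhibition of specific binding) fitted by iterative nonlinear least-squares regression.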

[2] = molecular target: Neuronal acetylcholine receptor; alpha4/beta2; test: Potency to displace [3H]nicotine binding to Nicotinic acetylcholine receptor alpha4-beta2 immuno-isolated from M10 cells; assay type: cell-based, Gallus gallus

Row | SMILES | Selectivity (Drosophila melanogaster) | pKi [1] | pKi [2]
1 | [N-]=[N+]=Nc1cc(CN2CCN/C2=N\[N+](=O)[O-])cnc1Cl [5-AZIDOIMIDACLOPRID] | 14 | 7.62 | 
2 | N=C1NCCN1Cc1ccc(Cl)nc1 [DESNITROIMIDACLOPRID] | 364 | 6.10 | 8.66
3 | [N-]=[N+]=Nc1cc(Cn2ccsc2=N)cnc1Cl | 1600 | 6.12 | 9.33
4 | N=c1sccn1Cc1ccc(Cl)nc1 | 256 | 7.00 | 9.41
5 | [N-]=[N+]=Nc1ccncc1Cn1ccsc1=N | 36 | 4.52 | 6.09
6 | [N-]=[N+]=Nc1ccncc1Cn1ccnc1N[N+](=O)[O-] | 27 | 5.44 | 4.02
7 | O=[N+]([O-])NC1=NCCN1Cc1ccc(Cl)nc1 [IMIDACLOPRID] |  |  | 6.14
8 | N#C/N=c1\sccn1Cc1cnc(Cl)c(N=[N+]=[N-])c1 | 4.3 | 7.55 | 6.92
9 | [N-]=[N+]=Nc1cncc(Cn2ccsc2=N)c1 | 867 | 5.14 | 8.08
10 | O=[N+]([O-])/N=c1\sccn1Cc1ccc(Cl)nc1 | 486 | 9.46 | 6.77
11 | [N-]=[N+]=Nc1cncc(Cn2ccnc2N[N+](=O)[O-])c1 | 10 | 6.27 | 5.27
12 | Clc1ccc(C2CC3CCC2N3)cn1 (stereo unspecified) [EPIBATIDINE] |  | 6.66 | 
13 | [N-]=[N+]=Nc1cc(CN2CCNC2=N[N+](=O)[O-])cnc1Cl [5-AZIDOIMIDACLOPRID] |  |  | 6.47
14 | [N-]=[N+]=Nc1cc(Cl)ncc1Cn1ccsc1=N | 29 | 5.49 | 6.96
15 | O=[N+]([O-])Nc1nccn1Cc1ccc(Cl)nc1 [DEHYDROIMIDACLOPRID] | 553 | 9.07 | 6.33
16 | [N-]=[N+]=Nc1cc(CN2CCN=C2N)cnc1Cl | 2190 | 5.24 | 8.59
17 | N#C/N=c1\sccn1Cc1ccc(Cl)nc1 [THIACLOPRID OLEFIN] | 86 | 8.85 | 6.92
18 | [N-]=[N+]=Nc1cc(Cn2ccs/c2=N\[N+](=O)[O-])cnc1Cl | 44 | 8.41 | 6.77
19 | CN1CCC[C@H]1c1cccnc1 [NICOTINE] |  | 5.70 | 
20 | [N-]=[N+]=Nc1cc(Cl)ncc1Cn1ccnc1N[N+](=O)[O-] | 37 | 6.34 | 4.77
21 | [N-]=[N+]=Nc1cc(Cn2ccnc2N[N+](=O)[O-])cnc1Cl | 23 | 7.89 | 6.52
22 | O=[N+]([O-])/N=C1\NCCN1Cc1ccc(Cl)nc1 [IMIDACLOPRID] | 327 | 8.66 | 
